pIC50: −log10 of the molar value.
Columns and labels:
K562 = assay: Antiproliferative activity against human K562 cells assessed as growth inhibition after 72 hrs by MTT assay; format: functional, cell-based; conditions: K562, 72 h
How it was run: (§1)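 MTT proliferation assay on human K562 leukaemia, MCF-7 breast adenocarcinoma, Bel-7402 hepatocellular carcinoma and MGC-803 gastric cancer cells. Drug exposure 72 h. IC50 is the concentration inhibiting 50% of cell growth. Means ± SD, n = 3.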

MCF7 = assay: Antiproliferative activity against human MCF7 cells assessed as growth inhibition after 72 hrs by MTT assay; format: functional, cell-based; conditions: MCF7, 72 h; how it was run: as §1
MGC-803 = assay: Antiproliferative activity against human MGC803 cells assessed as growth inhibition after 72 hrs by MTT assay; format: functional, cell-based; conditions: MGC-803, 72 h; how it was run: as §1
[1] = Antiproliferative activity against human Bel7402 cells assessed as growth inhibition after 72 hrs by MTT assay; format: functional, cell-based; conditions: Bel-7402, 72 h; how it was run: as §1
[2] = Cytotoxicity against human L02 cells by MTT assay; format: cell-based
How it was run: (§2)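 Toxicity compared on human normal liver L-02 cells and human liver cancer Bel-7402 cells run side by side. Survival curves by MTT after 72 h treatment. IC50 is the concentration inhibiting 50% of cell growth.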

[3] = Anticancer activity against human Bel7402 cells assessed as growth inhibition by MTT assay; format: functional, cell-based; conditions: Bel-7402; how it was run: as §2
Bel-7402 = assay: Selectivity index, ratio of IC50 for human L02 cells to ratio of IC50 for human Bel-7402 cells; format: functional
How it was run: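 Selectivity index is IC50 on normal L-02 liver cells divided by IC50 on Bel-7402 tumour cells. Both IC50 values come from MTT survival curves after 72 h exposure.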

[4] = Anticancer activity against ABCG2-overexpressing human NCI-H460/MX20 cells by MTT assay; format: functional, cell-based
How it was run: (§3)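 MTT cytotoxicity run on paired parental and transporter-overexpressing lines: SW620 vs ABCB1-overexpressing SW620/AD300, and NCI-H460 vs ABCG2-overexpressing NCI-H460/MX20. IC50 is the concentration inhibiting 50% of cell growth. Concentrations tested up to 100 μM.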

NCI-H460 = assay: Anticancer activity against human NCI-H460 cells by MTT assay; format: functional, cell-based; how it was run: as §3
[5] = Anticancer activity against ABCB1-overexpressing human SW620/AD300 cells by MTT assay; format: functional, cell-based; conditions: SW-620; how it was run: as §3
SW-620 = assay: Anticancer activity against human SW620 cells by MTT assay; format: functional, cell-based; how it was run: as §3

Compound: N[C@@H](Cc1ccc(N(CCCl)CCCl)cc1)C(=O)O [MELPHALAN]
- pIC50 (K562): 4.48
- pIC50 (MCF7): 4.71
- pIC50 (MGC-803): 4.43
- pIC50 [1]: 4.61

Compound: O=C(O)CCCc1ccc(N(CCCl)CCCl)cc1 [CHLORAMBUCIL]
- pIC50 [2]: 3.98
- pIC50 [3]: 4.31
- Ratio IC50 (Bel-7402): 2.14
- pIC50 (K562): 4.22
- pIC50 (MCF7): 4.09
- pIC50 (MGC-803): 3.87
- pIC50 [1]: 4.31

Compound: C=C1C(=O)[C@]23[C@H](OC(=O)CCC(=O)N[C@@H](Cc4ccc(N(CCCl)CCCl)cc4)C(=O)OC)[C@H]1CC[C@H]2[C@@]12CO[C@@]3(O)[C@@H](O)[C@@H]1C(C)(C)CC[C@@H]2O
- pIC50 [4]: < 4.00
- pIC50 (K562): 5.05
- pIC50 (NCI-H460): 4.55
- pIC50 (MCF7): 4.84
- pIC50 [5]: 4.83
- pIC50 (MGC-803): 5.03
- pIC50 (SW-620): 4.86
- pIC50 [1]: 5.08

Compound: C=C1C(=O)[C@]23[C@H](OC(=O)CCC(=O)N[C@@H](Cc4ccc(N(CCCl)CCCl)cc4)C(=O)OC)[C@H]1CC[C@H]2[C@@]12CO[C@@]3(O)[C@@H](O)[C@@H]1C(C)(C)CC[C@@H]2OC(C)=O
- pIC50 (K562): 5.76
- pIC50 (MCF7): 5.44
- pIC50 (MGC-803): 5.33
- pIC50 [1]: 5.59

Compound: C=C1C(=O)[C@]23[C@H](OC(=O)CCC(=O)N[C@@H](Cc4ccc(N(CCCl)CCCl)cc4)C(=O)OC)[C@H]1CC[C@H]2[C@@]12CO[C@@]3(O)[C@@H](O)[C@@H]1C(C)(C)CCC2=O
- pIC50 (K562): 5.78
- pIC50 (MCF7): 5.54
- pIC50 (MGC-803): 5.47
- pIC50 [1]: 5.85

Compound: C=C1C(=O)[C@]23[C@H](OC(=O)c4ccc(N(CCCl)CCCl)cc4)[C@H]1CC[C@H]2[C@@]12CO[C@@]3(O)[C@@H](O)[C@@H]1C(C)(C)CC[C@@H]2OC(C)=O
- pIC50 (K562): 5.87
- pIC50 (MCF7): 6.04
- pIC50 (MGC-803): 5.42
- pIC50 [1]: 5.62

Compound: C=C1C(=O)[C@]23[C@H](OC(=O)CCCc4ccc(N(CCCl)CCCl)cc4)[C@H]1CC[C@H]2[C@@]12CO[C@@]3(O)[C@@H](O)[C@@H]1C(C)(C)CC[C@@H]2O
- pIC50 [4]: 5.14
- pIC50 [2]: 5.02
- pIC50 [3]: 5.84
- Ratio IC50 (Bel-7402): 6.73
- pIC50 (K562): 5.64
- pIC50 (NCI-H460): 5.32
- pIC50 (MCF7): 5.88
- pIC50 [5]: 5.64
- pIC50 (MGC-803): 5.69
- pIC50 (SW-620): 5.57
- pIC50 [1]: 5.84

Compound: C=C1C(=O)[C@]23[C@H](OC(=O)CCCc4ccc(N(CCCl)CCCl)cc4)[C@H]1CC[C@H]2[C@@]12CO[C@@]3(O)[C@@H](O)[C@@H]1C(C)(C)CC[C@@H]2OC(C)=O
- pIC50 (K562): 5.96
- pIC50 (MCF7): 6.10
- pIC50 (MGC-803): 5.65
- pIC50 [1]: 5.86

From ChEMBL document CHEMBL3352716 (ACS Med Chem Lett, 2014)
